Data as given in ChEMBL document CHEMBL3817763, “Exploration of GGTase-I substrate requirements. Part 2: Synthesis and biochemical analysis of novel saturated geranylgeranyl diphosphate analogs” (Bioorg Med Chem Lett, 2016).
Activity calls are given as the source filed them. The rule behind the calls is not given here.

Experiments:
[1] = target: T1, Geranylgeranyl transferase type I (Homo sapiens) (UniProt P49354+P53609); experiment: Activity at recombinant GGTase1 (unknown origin) using dansyl-GCVLL as co-substrate assessed as protein prenylation at 5 uM incubated for 1.5 hrs by spectrofluorometric method
Procedure, shortened: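 Preliminary single-point screen: analog diphosphate 5 µM with 5 µM dansyl-GCVLL and 50 nM GGTase-I; continuous fluorescence read at 1.5 h. Result is given as relative fluorescence increase, normalized to GGPP (1.5 h) set to 1.0. Mean ± SD, n = 3.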

[2] = target: T2, Protein farnesyltransferase (Homo sapiens) (UniProt P49354+P49356); experiment: Activity at recombinant FTase (unknown origin) using dansyl-GCVLS as co-substrate assessed as protein prenylation at 5 uM incubated for 1.5 hrs by spectrofluorometric method; type: protein-complex assay
Procedure, shortened: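 Preliminary single-point screen: analog diphosphate 5 µM with 5 µM dansyl-GCVLS and 50 nM FTase; continuous fluorescence read at 1.5 h. Result is given as relative fluorescence increase, normalized to FPP (5 µM, 1.5 h) set to 1.0. Mean ± SD, n = 3.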

[3] = target: T2, Protein farnesyltransferase (Homo sapiens); experiment: Ratio of Kcat to Km for recombinant FTase (unknown origin) using dansyl-GCVLS as co-substrate assessed as protein prenylation by spectrofluorometric method relative to FPP; type: protein-complex assay
[4] = target: T1, Geranylgeranyl transferase type I (Homo sapiens); experiment: Ratio of Kcat to Km for recombinant GGTase1 (unknown origin) using dansyl-GCVLL as co-substrate assessed as protein prenylation by spectrofluorometric method relative to GGPP
Homo sapiens = species on record: Homo sapiens; experiment: Ratio of Kcat/Km for recombinant FTase (unknown origin) to Kcat/Km for recombinant GGTase1 (unknown origin)
[5] = test system: C/C(=C\COP(=O)(O)OP(=O)(O)O)CC/C=C(\C)CCCC(C)CCCC(C)C; experiment: (§1) Ratio of Kcat to Km for recombinant FTase (unknown origin) using dansyl-GCVLS as co-substrate assessed as protein prenylation by spectrofluorometric method; type: protein-complex assay; details: Homo sapiens
[6] = test system: CC(C)=CCC/C(C)=C/CC/C(C)=C/COP(=O)(O)OP(=O)(O)O; experiment: as §1; type: protein-complex assay; details: Homo sapiens
[7] = test system: CC(C)=CCCCCCCCCC/C(C)=C/COP(=O)(O)OP(=O)(O)O; experiment: as §1; type: protein-complex assay; details: Homo sapiens
[8] = test system: CC(C)=CCCCCCCCCCC/C(C)=C/COP(=O)(O)OP(=O)(O)O; experiment: as §1; type: protein-complex assay; details: Homo sapiens
[9] = test system: CCCCCC/C(C)=C/CC/C(C)=C/COP(=O)(O)OP(=O)(O)O; experiment: as §1; type: protein-complex assay; details: Homo sapiens
[10] = test system: CCCCCCC/C(C)=C/CC/C(C)=C/COP(=O)(O)OP(=O)(O)O; experiment: as §1; type: protein-complex assay; details: Homo sapiens
[11] = test system: CCCCCCCC/C(C)=C/CC/C(C)=C/COP(=O)(O)OP(=O)(O)O; experiment: as §1; type: protein-complex assay; details: Homo sapiens
[12] = test system: CCCCCCCCC/C(C)=C/CC/C(C)=C/COP(=O)(O)OP(=O)(O)O; experiment: as §1; type: protein-complex assay; details: Homo sapiens
[13] = test system: CCCCCCCCCCC/C(C)=C/COP(=O)(O)OP(=O)(O)O; experiment: as §1; type: protein-complex assay; details: Homo sapiens
[14] = test system: CCCCCCCCCCCC/C(C)=C/COP(=O)(O)OP(=O)(O)O; experiment: as §1; type: protein-complex assay; details: Homo sapiens
[15] = test system: CCCCCCCCCCCCC/C(C)=C/COP(=O)(O)OP(=O)(O)O; experiment: as §1; type: protein-complex assay; details: Homo sapiens
[16] = test system: C/C(=C\CC/C(C)=C/COP(=O)(O)OP(=O)(O)O)CC/C=C(\C)CCCC(C)C; experiment: (§2) Ratio of Kcat to Km for recombinant GGTase1 (unknown origin) using dansyl-GCVLL as co-substrate assessed as protein prenylation by spectrofluorometric method; details: Homo sapiens
[17] = test system: C/C(=C\COP(=O)(O)OP(=O)(O)O)CC/C=C(\C)CCCC(C)CCCC(C)C; experiment: as §2; details: Homo sapiens
[18] = test system: CC(C)=CCC/C(C)=C/CC/C(C)=C/CC/C(C)=C/COP(=O)(O)OP(=O)(O)O; experiment: as §2; details: Homo sapiens
[19] = test system: CC(C)=CCCCCCCCCC/C(C)=C/COP(=O)(O)OP(=O)(O)O; experiment: as §2; details: Homo sapiens
[20] = test system: CC(C)=CCCCCCCCCCC/C(C)=C/COP(=O)(O)OP(=O)(O)O; experiment: as §2; details: Homo sapiens
[21] = test system: CCCCCCC/C(C)=C/CC/C(C)=C/COP(=O)(O)OP(=O)(O)O; experiment: as §2; details: Homo sapiens
[22] = test system: CCCCCCCC/C(C)=C/CC/C(C)=C/COP(=O)(O)OP(=O)(O)O; experiment: as §2; details: Homo sapiens
[23] = test system: CCCCCCCCC/C(C)=C/CC/C(C)=C/COP(=O)(O)OP(=O)(O)O; experiment: as §2; details: Homo sapiens
[24] = test system: CCCCCCCCCCC/C(C)=C/COP(=O)(O)OP(=O)(O)O; experiment: as §2; details: Homo sapiens
[25] = test system: CCCCCCCCCCCC/C(C)=C/COP(=O)(O)OP(=O)(O)O; experiment: as §2; details: Homo sapiens
[26] = test system: CCCCCCCCCCCCC/C(C)=C/COP(=O)(O)OP(=O)(O)O; experiment: as §2; details: Homo sapiens

| Compound | Activity [1] | Activity [2] | Ratio [3] | Ratio [4] | Ratio (Homo sapiens) | further results |
| --- | --- | --- | --- | --- | --- | --- |
| CCCCCC/C(C)=C/CC/C(C)=C/COP(=O)(O)OP(=O)(O)O | Active | Active | 0.35 | – | – | – |
| CCCCCCCCCCCC/C(C)=C/COP(=O)(O)OP(=O)(O)O | Active | Active | 0.24 | 0.02 | 12 | – |
| Protein farnesyltransferase (Homo sapiens) (from UniProt P49354+P49356) | – | – | – | – | – | kcat/Km [5]: 3.5 ×10³ /M/s; kcat/Km [6]: 4.6 ×10⁴ /M/s; kcat/Km [7]: 6.8 ×10³ /M/s; kcat/Km [8]: 7.1 ×10³ /M/s; kcat/Km [9]: 1.6 ×10⁴ /M/s; kcat/Km [10]: 7.1 ×10³ /M/s; kcat/Km [11]: 9.7 ×10³ /M/s; kcat/Km [12]: 3.3 ×10⁴ /M/s; kcat/Km [13]: 8.3 ×10³ /M/s; kcat/Km [14]: 1.1 ×10⁴ /M/s; kcat/Km [15]: 4.1 ×10³ /M/s |
| Geranylgeranyl transferase type I (Homo sapiens) (from UniProt P49354+P53609) | – | – | – | – | – | kcat/Km [16]: 6.3 ×10³ /M/s; kcat/Km [17]: 1.2 ×10³ /M/s; kcat/Km [18]: 3.78 ×10⁴ /M/s; kcat/Km [19]: 9 ×10² /M/s; kcat/Km [20]: 1.9 ×10⁴ /M/s; kcat/Km [21]: 3.2 ×10⁴ /M/s; kcat/Km [22]: 2.2 ×10⁴ /M/s; kcat/Km [23]: 3.6 ×10⁴ /M/s; kcat/Km [24]: 3.2 ×10³ /M/s; kcat/Km [25]: 8.9 ×10² /M/s; kcat/Km [26]: 6.2 ×10³ /M/s |
| CC(C)=CCCCCCCCCCC/C(C)=C/COP(=O)(O)OP(=O)(O)O | Active | Active | 0.15 | 0.5 | – | – |
| CC(C)=CCCCCCCCCC/C(C)=C/COP(=O)(O)OP(=O)(O)O | Active | Active | 0.15 | 0.02 | – | – |
| CCCCCCC/C(C)=C/CC/C(C)=C/COP(=O)(O)OP(=O)(O)O | Active | Active | 0.15 | 0.85 | 0.22 | – |
| CCCCCCCCC/C(C)=C/CC/C(C)=C/COP(=O)(O)OP(=O)(O)O | Active | Active | 0.72 | 0.95 | – | – |
| C/C(=C\COP(=O)(O)OP(=O)(O)O)CC/C=C(\C)CCCC(C)CCCC(C)C (stereo not drawn) | Active | Active | 0.05 | 0.03 | – | – |
| C/C(=C\CC/C(C)=C/COP(=O)(O)OP(=O)(O)O)CC/C=C(\C)CCCC(C)C | Active | Active | – | 0.17 | – | – |
| CCCCCCCCCCC/C(C)=C/COP(=O)(O)OP(=O)(O)O | Active | Active | 0.18 | 0.08 | 2 | – |
| CCCCCCCC/C(C)=C/CC/C(C)=C/COP(=O)(O)OP(=O)(O)O | Active | Active | 0.21 | 0.58 | 0.44 | – |
| CCCCCCCCCCCCC/C(C)=C/COP(=O)(O)OP(=O)(O)O | Active | Active | 0.09 | 0.16 | – | – |
